# PREPL inh = human PREPL enzyme inhibition | Q4J6C6 | recombinant PREPL, fluorescence polarization activity-based probe | inhibition, % at 5.96 µM | hit rate 0.68% among 320,000 | AID 2751; in the data active = inhibition above about 43%;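 note: 0% = enzyme with DMSO and 100% = wells lacking enzyme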
# UBC13 inh = human UBC13 polyubiquitination inhibition; AID 485273; hit rate 0.47% among 330,000; P61088; inhibition, % at 20 µM; UBC13 polyubiquitin chain formation, TR-FRET; in the data active = inhibition above about 45%, passing the limit was not always enough; inconclusive = no clear call, values can overlap the other calls
# Target sequence (P61088 whole entry, looked up): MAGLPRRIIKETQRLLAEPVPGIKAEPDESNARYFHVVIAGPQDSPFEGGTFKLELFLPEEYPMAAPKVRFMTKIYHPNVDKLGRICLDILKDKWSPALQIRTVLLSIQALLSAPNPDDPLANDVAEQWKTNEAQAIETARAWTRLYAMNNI
# UCH37 DUB inh = blocks the human deubiquitinase UCH37 | Q9Y5K5 | purified proteasome/UCH37, Ub-AMC cleavage fluorescence | inhibition, % (test concentration not listed) | hit rate 0.33% among 330,000;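 active = mean inhibition over replicate wells above about 20%, limit read from the data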;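 note: 0% = compound-free wells with enzyme and 100% = wells lacking proteasome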
# Target sequence (Q9Y5K5 whole entry, looked up): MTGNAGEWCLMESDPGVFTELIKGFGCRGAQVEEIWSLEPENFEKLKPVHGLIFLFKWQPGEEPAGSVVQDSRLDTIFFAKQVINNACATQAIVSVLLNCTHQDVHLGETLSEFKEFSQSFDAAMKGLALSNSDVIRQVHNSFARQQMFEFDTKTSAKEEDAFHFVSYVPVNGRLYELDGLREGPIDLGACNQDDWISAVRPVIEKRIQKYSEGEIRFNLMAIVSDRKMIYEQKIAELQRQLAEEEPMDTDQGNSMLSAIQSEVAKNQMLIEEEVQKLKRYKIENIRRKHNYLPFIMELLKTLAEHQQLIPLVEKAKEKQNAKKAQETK
#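 System: Proteasome-associated human UCH37 deubiquitinase; Input: 0.15 nM proteasome in added enzyme buffer; Also added: Ub-AMC substrate from 1 µM stock; Incubation: 30 min compound-proteasome preincubation then 25 min substrate reaction, room temperature; Detection: fluorescence, ex 355 nm, em 460 nm; Read-out: % inhibition of Ub-AMC cleavage fluorescence; Benchmarks: no-proteasome and no-compound wells.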
# Apaf1 inhib = blocks human Apaf-1 apoptosome activity; reconstituted apoptosome caspase-3 activity, DEVD-Rh110 fluorescence; O14727; hit rate 0.71% among 330,000; inhibition, % at 20 µM; active = inhibition of at least 40% at 20 µM;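 note: plate controls were DMSO wells for no effect and DEVD-CHO caspase inhibitor wells for full effect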
#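 detection = Rh110 fluorescence intensity | test system = biochemical Apaf-1 apoptosome reconstitution | also added = cytochrome c and DEVD-Rh110 substrate | schedule = 30 min plus 50 min, RT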
# Apaf-1 inh conf2 = confirmation of Apaf-1 inhibitors; shares compounds with Apaf1 inhib; reconstituted apoptosome, caspase-3 DEVD-Rh110 fluorescence; inhibition, % at 20 µM; hit rate 25% among 1,800; AID 504614;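 active = mean inhibition of at least 40% at 20 µM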;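 note: plate controls were DMSO wells for no effect and DEVD-CHO caspase inhibitor control wells for full effect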
# Rh110 interf inh = Rh110 signal interference in Apaf-1 inhibitor counter-screen. shares compounds with Apaf1 inhib. Rh110 fluorescence interference, quenched caspase reaction. activation (fluorescence interference), % at 20 µM. 1,800 tested, under 10 active. AID 504615;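 active = signal rise of 40% or more at 20 µM, treated as a fluorescence artifact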
# Fluor interf inh = shows fluorescence interference in the Apaf-1 inhibitor assay format. shares compounds with Apaf1 inhib. fluorescence interference counterscreen, Apaf-1 assay format. IC50, µM. 460 tested, under 10 active. AID 588538; call rule not given here
# * = called active by the depositor; i = inactive; ? = inconclusive; . = no result given. In the library only some 1.5% were active in any assay of this set; here they are far more common.
SMILES,PREPL inh,UBC13 inh,UCH37 DUB inh,Apaf1 inhib,Apaf-1 inh conf2,Rh110 interf inh,others
Cc1cccc(NC(=O)CN2CCN(C(=O)c3oc4c(Cl)cccc4c3C)CC2)c1C,0,-3,4,70*,17,8,
COc1ccc(C=NNC(=O)CNc2n[nH]c(=O)[nH]c2=O)cc1OC,.,.,3,.,.,.,
Cc1[nH]c2ccccc2c1C(c1ccncc1)N1CCN(c2ccccc2F)CC1 (stereo not drawn),1,0,-1,-4,.,.,
CCOC(=O)c1c(NC(=O)c2ccco2)n(C2CCCCC2)c2nc3ccccc3nc12,11,-31,-78,88*,36,1,
CCC(C)Sc1ccc(-c2nc3cnccn3c2NC2CCCCC2)cc1 (stereo not drawn),27,39,.,45*,32,19,
CCOC(=O)C1CCN(C(=O)c2ccc3c(c2)NC(=O)/C(=C\c2cccc(C)c2)S3)CC1,-1,-4,-14,40*,22,1,
Cc1cccc(-c2cc3c(nn2)-c2ccccc2C3=O)c1,24,-26,5,91*,13,10,
CN(C)C=Nc1c(Br)cc(Br)c2nonc12,-5,-75,3,43*,39,2,
CCOc1ccc2c(c1)c(N=NC(N)=S)c(O)n2C,9,?,3,-35,.,.,
O=C(CN1CCOCC1)NN=C/C=C/c1ccccc1,.,.,5,.,.,.,
Cc1cccc(-n2c(C)cc(C=NNC(=O)c3cccs3)c2C)c1,.,.,-5,.,.,.,
CC1=NN(c2ccccc2)C(=O)/C1=C/c1cccc(C)c1,3,-57,.,96*,23,-1,
CN(CC(=O)Nc1cccc(F)c1)C(=O)c1sc2ccccc2c1Cl,-8,32,-2,57*,36,4,
Cc1ccc(S(=O)(=O)/N=C2\C=C(Nc3cccc(C(=O)O)c3)C(=O)c3ccccc32)c(C)c1,28,-154,.,90*,85*,20,
O=[N+]([O-])c1ccc2[nH]c(O)c(N=NC(=S)Nc3cccnc3)c2c1,21,?,9,1,.,.,
CCOC(=O)c1nn(-c2ccccc2)c(=O)c2c(NC(C)=O)scc12,0,-3,-18,-7,.,.,
Cc1cc2cc(CNC(=O)Nc3cccc(Cl)c3)ccc2n1C,14,-5,4,49*,12,2,
Cc1cccc(S(=O)(=O)c2c(N)n(N=Cc3ccccc3)c3nc4ccccc4nc23)c1,.,.,-151,.,.,.,
Cc1c(/C(O)=C2/C(=O)C(=O)N(CCN3CCOCC3)C2c2ccco2)cnn1-c1ccccc1 (stereo not drawn),.,.,9,.,.,.,
CCOc1ccc(OCC(O)CNC2CCN(Cc3ccccc3)CC2)cc1 (stereo not drawn),14,2,2,0,.,.,
Cc1ccsc1C=Nn1c(-c2ccccn2)n[nH]c1=S,.,.,6,.,.,.,
COc1ccc(-c2nn(CCC#N)cc2C=NO)cc1OC,.,.,-1,.,.,.,
Cc1[nH]n(-c2ccccc2)c(=S)c1C=NCCCN=Cc1c(C)[nH]n(-c2ccccc2)c1=S,24,-14,5,63*,-8,1,
COc1cc(/C=C2\C(=O)N(CCC#N)N=C2C)ccc1OCC(=O)Nc1ccccc1,1,-35,-1,93*,7,-2,
CN1CCC[C@@H]1CCNC(=O)c1c(-c2ccc3c(c2)OCO3)noc1-c1ccsc1,14,6,1,40*,11,8,
SMILES,PREPL inh,UBC13 inh,UCH37 DUB inh,Apaf1 inhib,Apaf-1 inh conf2,Rh110 interf inh,others
Cc1onc(-c2c(Cl)cccc2Cl)c1C(=O)ON=C(C#N)c1c(Cl)cccc1Cl,.,.,6,.,.,.,
O=C(O)c1ccc(NC2=C(n3nnc4ccccc43)C(=O)c3ccccc3C2=O)cc1,-5,-76,.,73*,76*,4,Fluor interf inh=>100
CC(Cn1cnc([N+](=O)[O-])n1)=NNC(=O)COc1ccccc1Cl,.,.,13,.,.,.,
CC(=O)C1=C(c2cccc([N+](=O)[O-])c2)N(C(C)=O)n2c(C)nnc2S1,3,0,18,44*,40,9,
COc1ccc2c(c1)Cc1sc(NC(=O)c3cccnc3)nc1-2,17,-44,10,89*,30,4,
COCCNC(=O)/C(C#N)=C/c1ccc(O)c([N+](=O)[O-])c1,5,-32,20,-9,.,.,
CCC(=O)Nc1ccc(N2CCN(C(=O)c3ccccc3C)CC2)cc1,10,11,-2,-9,.,.,
Cc1ccc(Nc2c(-c3ccccc3)nc3cnccn23)cc1,-12,6,-70,9,.,.,
NC(=O)NN=Cc1ccccc1OC(=O)c1ccccc1Br,.,.,4,.,.,.,
Cc1ccsc1C=NNC(=O)c1ccccn1,.,.,2,.,.,.,
COc1cc2sc3ccc(-c4ccc(N(C)C)nc4)cc3c(=O)c2cc1OC,33,1,2,44*,37,5,
CC1CN(S(=O)(=O)c2cccc(C(=O)N(CCc3ccccc3)Cc3ccccc3)c2)CC(C)O1 (stereo not drawn),35,-1,2,45*,20,9,
CCCCOc1ccc(C=c2sc3ncnn3c2=O)cc1,.,.,3,.,.,.,
COc1ccc(-c2ccc(C(c3c(C)[nH][nH]c3=O)c3c(C)[nH][nH]c3=O)o2)c([N+](=O)[O-])c1,.,-59,8,75*,19,-1,
CC1=NN(c2ccc(F)cc2)C(=O)C1C(c1cccc(O)c1)c1c(C)[nH]n(-c2ccc(F)cc2)c1=O (stereo not drawn),25,-40,9,91*,20,-4,
O=C1CCN2C=Nc3cccc4ccc1c2c34,9,-36,-66,43*,28,2,
Cc1cccc(/C=N/NC(=O)C(C)Nc2cccc3ccccc23)n1 (stereo not drawn),-5,-104,.,91*,20,10,
COc1ccc(-c2cc3c(nn2)-c2ccccc2C3=O)cc1,13,-20,2,77*,13,4,
CCOc1ccc(C=NNC(=O)CSc2n[nH]c(=O)[nH]c2=O)cc1OC,.,.,4,.,.,.,
O=C(O)c1ccc(NN=Cc2cccc(F)c2)cc1,.,.,17,.,.,.,
Cc1ccc2c(c1)C(=O)C(=O)N2Cc1ccc(Cl)cc1,13,12,-3,40*,24,7,
Nc1ccc(N(CCO)CCO)cc1,16,-42,5,84*,46*,3,Fluor interf inh=>100
O=C(CSc1ccc(Cl)cc1)Nc1ccc(NC(=O)c2ccco2)cc1,-5,0,1,-21,.,.,
c1csc(-c2nc3c4ccccc4c4ccccc4c3[nH]2)c1,15,18,-208,44*,32,12,
Cc1[nH]c2ccccc2c1CC#N,2,7,3,5,.,.,

# Screening results: PubChem, several laboratories
